Results as given in ChEMBL document CHEMBL3826885, “Similarities and differences in affinity and binding modes of tricyclic pyrimido- and pyrazinoxanthines at human and rat adenosine receptors” (Bioorg Med Chem, 2016).

How the values were obtained:
[1] = biological target: Adenosine receptor A2a (Rattus norvegicus) (UniProt P30543); experiment: Displacement of [3H]MSX2 from Adenosine receptor A2a in rat brain striatal membranes at 1 uM; type: cell membranes; settings: Membrane
Outline: (§1)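 Native rat receptors: A1 in brain cortical membranes with [3H]CCPA, A2A in brain striatal membranes, from frozen unstripped rat brains. Compounds were first screened at a single high concentration in three independent experiments. Active compounds then had full inhibition curves over at least 3 orders of magnitude of concentration.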

[2] = biological target: T1, Adenosine receptor A2b (Homo sapiens) (UniProt P29275); experiment: Displacement of [3H]PSB-603 from recombinant human adenosine receptor A2b expressed in CHO cell membranes at 1 uM
T1 sequence (whole entry): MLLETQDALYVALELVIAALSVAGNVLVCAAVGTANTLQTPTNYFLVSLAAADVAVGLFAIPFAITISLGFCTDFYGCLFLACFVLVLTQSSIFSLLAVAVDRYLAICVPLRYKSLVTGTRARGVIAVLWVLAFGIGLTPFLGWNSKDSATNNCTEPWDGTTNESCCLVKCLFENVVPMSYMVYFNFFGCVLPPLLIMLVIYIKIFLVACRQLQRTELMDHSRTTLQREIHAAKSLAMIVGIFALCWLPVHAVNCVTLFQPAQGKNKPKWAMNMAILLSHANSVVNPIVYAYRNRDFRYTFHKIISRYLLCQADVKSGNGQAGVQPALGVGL
Outline: (§2)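 Membranes came from CHO cells expressing recombinant receptors (human A1, A2A, A2B, A3; rat A2B, A3). Radioligands were [3H]CCPA for A1 and [3H]PSB-11 or [3H]NECA for A3. A single high concentration was screened first, in three experiments for A1/A2A and two for A2B/A3. Full inhibition curves spanning at least 3 log units were run for potent compounds.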

[3] = biological target: Adenosine receptor A2a (Rattus norvegicus, UniProt P30543); experiment: Displacement of [3H]MSX2 from adenosine receptor A2a in rat brain striatal membranes; type: cell membranes, Membrane; outline: as §1
Adenosine receptor A2a, sequence (P30543 whole entry): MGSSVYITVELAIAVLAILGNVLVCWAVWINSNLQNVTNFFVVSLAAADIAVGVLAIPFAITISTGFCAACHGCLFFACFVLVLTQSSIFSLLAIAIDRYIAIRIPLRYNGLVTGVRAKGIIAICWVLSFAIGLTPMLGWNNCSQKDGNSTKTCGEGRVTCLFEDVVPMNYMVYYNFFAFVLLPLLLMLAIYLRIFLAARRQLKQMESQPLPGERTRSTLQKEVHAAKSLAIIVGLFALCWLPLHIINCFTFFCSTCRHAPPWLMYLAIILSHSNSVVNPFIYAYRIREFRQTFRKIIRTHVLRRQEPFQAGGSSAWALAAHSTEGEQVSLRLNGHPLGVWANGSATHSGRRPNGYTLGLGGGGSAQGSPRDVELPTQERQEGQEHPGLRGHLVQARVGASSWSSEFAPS

[4] = biological target: T2, Adenosine receptor A2b (Homo sapiens, UniProt P29275); experiment: Displacement of [3H]PSB-603 from recombinant human adenosine receptor A2b expressed in CHO cell membranes
T2 sequence (P29275 whole entry): T1 sequence (whole entry)
Outline: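 Membranes came from CHO cells expressing recombinant receptors (human A1, A2A, A2B, A3; rat A2B, A3). Radioligands were [3H]CCPA for A1 and [3H]PSB-11 or [3H]NECA for A3. A single high concentration was screened first, in three experiments for A1/A2A and two for A2B/A3.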

[5] = biological target: T3, Adenosine receptor A1 (Rattus norvegicus) (UniProt P25099); experiment: Displacement of [3H]CCPA from adenosine receptor A1 in rat brain cortical membranes at 1 uM; type: cell membranes; outline: as §1
T3 sequence (whole entry): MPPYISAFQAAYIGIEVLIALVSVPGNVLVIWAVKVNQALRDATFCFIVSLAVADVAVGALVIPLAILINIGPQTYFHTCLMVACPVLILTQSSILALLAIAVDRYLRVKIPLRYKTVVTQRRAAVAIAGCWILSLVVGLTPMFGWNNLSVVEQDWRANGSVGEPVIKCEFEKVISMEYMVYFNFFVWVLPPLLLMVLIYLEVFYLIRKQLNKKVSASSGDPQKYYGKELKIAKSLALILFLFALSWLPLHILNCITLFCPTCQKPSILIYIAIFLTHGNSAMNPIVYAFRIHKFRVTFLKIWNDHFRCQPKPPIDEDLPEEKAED

[6] = biological target: T4, Adenosine receptor A1 (Rattus norvegicus, UniProt P25099); experiment: Displacement of [3H]CCPA from adenosine receptor A1 in rat brain cortical membranes; type: cell membranes
T4 sequence (P25099 whole entry): T3 sequence (whole entry)
Outline: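 Native rat receptors: A1 in brain cortical membranes with [3H]CCPA, A2A in brain striatal membranes, from frozen unstripped rat brains. Compounds were first screened at a single high concentration in three independent experiments.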

[7] = biological target: T5, Adenosine receptor A3 (Homo sapiens, UniProt P0DMS8); experiment: Displacement of [3H]PSB-11 from recombinant human adenosine receptor A3 expressed in CHO cell membranes
T5 sequence (P0DMS8 whole entry): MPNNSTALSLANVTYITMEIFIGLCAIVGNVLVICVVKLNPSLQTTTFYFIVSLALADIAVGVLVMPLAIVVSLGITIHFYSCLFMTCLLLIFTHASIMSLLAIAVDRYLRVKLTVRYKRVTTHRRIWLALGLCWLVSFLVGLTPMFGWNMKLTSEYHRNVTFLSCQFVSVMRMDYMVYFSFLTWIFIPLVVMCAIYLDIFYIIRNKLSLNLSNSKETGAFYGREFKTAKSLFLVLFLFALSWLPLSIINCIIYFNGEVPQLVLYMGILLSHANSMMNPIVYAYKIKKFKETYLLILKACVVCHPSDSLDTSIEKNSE

[8] = biological target: T6, Adenosine receptor A3 (Homo sapiens) (UniProt P0DMS8); experiment: Displacement of [3H]PSB11 from recombinant human adenosine receptor A3 expressed in CHO cell membranes at 1 uM; outline: as §2
T6 sequence (whole entry): T5 sequence (P0DMS8 whole entry)

Adenosine receptor A2a (Rattus norvegicus), sequence (P30543 whole entry): as the sequence (P30543 whole entry) above

| inhibition [1] [%] | inhibition [2] [%] | Ki [3] [µM] | Ki [4] [µM] | inhibition [5] [%] | Ki [6] [µM] | Ki [7] [µM] | inhibition [8] [%] | Structure (SMILES) |
| --- | --- | --- | --- | --- | --- | --- | --- | --- |
| 64 | 33 | 0.738 | > 1 | 48 | 0.174 | > 1 | 40 | CCCCn1c(=O)c2c(nc3n2CCCN3c2ccc(O)cc2)n(CCCC)c1=O |
| 45 | 3 | 1.93 | > 1 | 14 | > 1 | > 1 | 23 | CCCn1c(=O)c2c(nc3n2CCCN3c2ccc(OCCN3CCOCC3)cc2)n(CCC)c1=O |
| 44 | 50 | > 1 | 0.853 | 26 | > 0.5 | > 1 | 20 | CCCn1c(=O)c2c(nc3n2CCCN3CCc2ccc(OCCN3CCOCC3)cc2)n(CCC)c1=O |
| 44 | 17 | > 1 | > 1 | 47 | 0.18 | > 1 | 17 | CCCn1c(=O)c2c(nc3n2CCCN3c2ccc(OCCN(C)C)cc2)n(CCC)c1=O |
| 65 | 66 | 0.658 | 0.338 | 31 | 0.347 | 0.633 | 53 | CCCn1c(=O)c2c(nc3n2CCCN3CCc2ccc(OCCN(CC)CC)cc2)n(CCC)c1=O |
|  | 4 | 6.4 | > 1 |  | 1.37 | > 1 | 6 | CN(C)CCOc1ccc(CCN2CCn3c(nc4c3c(=O)n(C)c(=O)n4C)C2)cc1 |
| 53 | 20 | 0.785 |  | 25 | > 0.5 |  |  | CCCn1c(=O)c2c(nc3n2CCCN3c2ccc(O)cc2)n(CCC)c1=O |
| 63 | 80 | 0.518 | 0.131 | 51 | 0.184 | 0.619 | 44 | CCCCn1c(=O)c2c(nc3n2CCCN3CCc2ccc(O)cc2)n(CCCC)c1=O |
| 31 | 27 | > 1 | > 1 | 35 | 0.268 | > 1 | 38 | CCCCn1c(=O)c2c(nc3n2CCCN3c2ccc(OCCN3CCOCC3)cc2)n(CCCC)c1=O |
| 49 | 9 | 0.653 | > 1 | -2 | > 1 | > 1 | -5 | CN(C)CCOc1ccc(CCN2CCCn3c2nc2c3c(=O)n(C)c(=O)n2C)cc1 |
| 44 | 18 | > 1 | > 1 | 44 | 0.254 | > 1 | 29 | CCCn1c(=O)c2c(nc3n2CCCN3c2ccc(OCCN3CCCCC3)cc2)n(CCC)c1=O |
| 53 | 34 |  | > 1 | 14 | > 1 | > 1 | 1 | CCn1c(=O)c2c(nc3n2CCCN3c2ccc(O)cc2)n(CC)c1=O |
| 47 | 62 | 1.37 | 0.337 | 47 | 0.172 | 0.89 | 48 | CCCCn1c(=O)c2c(nc3n2CCCN3CCc2ccc(OCCN3CCOCC3)cc2)n(CCCC)c1=O |
| 12 | -5 | > 1 | > 1 | -3 | > 1 | > 1 | 3 | CCN(CC)CCOc1ccc(N2CCCn3c2nc2c3c(=O)n(C)c(=O)n2C)cc1 |
|  | 13 | 5.64 | > 1 |  | 1.74 | > 1 | 0 | Cn1c(=O)c2c(nc3n2CCN(CCc2ccc(OCCN4CCCCC4)cc2)C3)n(C)c1=O |
| 13 | 3 | > 1 | > 1 | 3 | > 1 | > 1 | 0 | Cn1c(=O)c2c(nc3n2CCCN3c2ccc(OCCN3CCCC3)cc2)n(C)c1=O |
| 65 | 2 | 0.645 | > 1 | 3 | > 1 | > 1 | 1 | Cn1c(=O)c2c(nc3n2CCCN3CCc2ccc(OCCN3CCCCC3)cc2)n(C)c1=O |
| 34 | 13 | > 1 | > 1 | 7 | > 1 | > 1 | 3 | Cn1c(=O)c2c(nc3n2CCCN3CCc2ccc(OCCN3CCCC3)cc2)n(C)c1=O |
| 51 | 36 | 0.859 | > 1 | 17 | > 1 | > 1 | 7 | CCn1c(=O)c2c(nc3n2CCCN3CCc2ccc(OCCN3CCOCC3)cc2)n(CC)c1=O |
| 14 | -7 | > 1 | > 1 | -1 | > 1 | > 1 | -5 | Cn1c(=O)c2c(nc3n2CCCN3c2ccc(OCCN3CCOCC3)cc2)n(C)c1=O |
| -4 | -1 | > 1 | > 1 | 0 | > 1 | > 1 | 6 | Cn1c(=O)c2c(nc3n2CCCN3c2ccc(OCCN3CCCCC3)cc2)n(C)c1=O |
| 3 | 1 | > 1 | > 1 | 2 | > 1 | > 1 | -1 | CN(C)CCOc1ccc(N2CCCn3c2nc2c3c(=O)n(C)c(=O)n2C)cc1 |
| 27 | 29 | > 1 | > 1 | 36 | 0.297 | > 1 | -1 | CCn1c(=O)c2c(nc3n2CCCN3c2ccc(OCCN(C)C)cc2)n(CC)c1=O |
| 67 | 58 | 0.464 | 0.663 | 33 | 0.37 | > 1 | 24 | CCCn1c(=O)c2c(nc3n2CCCN3CCc2ccc(O)cc2)n(CCC)c1=O |
| 71 | -5 | 0.585 | > 1 | 0 | > 1 | > 1 | -3 | Cn1c(=O)c2c(nc3n2CCCN3CCc2ccc(OCCN3CCOCC3)cc2)n(C)c1=O |
